Experimental data taken from ChEMBL document CHEMBL1123308 (J Med Chem, 1986).
pEC50: −log10 of the molar value. Blank lines part the entries; values can stand above or below the molecule they belong to. Activity calls are given as the source filed them. No cut-off for these calls is given here.

Key:
[1] = Partition coefficient was determined in octanol-phosphate at pH 7.4; format: physicochemical; settings: octanol/phosphate buffer
Summary of the method: (§1)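 Octanol/buffer partitioning used phosphate buffer at pH 7.4, 6.5 or 6.0 and citrate buffer at pH 4.0. Phases were separated by centrifugation at 2000 rpm for 5 min. Concentration in one phase was read by UV absorbance at 235.5 nm in 1-cm cells, and the other phase was obtained by difference. Determinations were in duplicate at 2 or 3 octanol-buffer ratios (1:10 to 1:50). Log P = log(organic/aqueous concentration).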

[2] = Partition coefficient was determined in octanol-phosphate at pH 6.0; format: physicochemical; settings: octanol/phosphate buffer; summary of the method: as §1
[3] = Partition coefficient was determined in octanol-citrate at pH 4.0; settings: octanol/citrate buffer
[4] = Partition coefficient was determined in octanol-phosphate at pH 6.5; format: physicochemical; settings: octanol/phosphate buffer; summary of the method: as §1
[5] = test system: Nucleic Acid; assay: Stabilization of helical DNA toward thermal denaturation (delta Tm) was determined (isomeric ratio A/B/C = 2:91:7); format: nucleic-acid assay
Summary of the method: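 Thermal denaturation of calf thymus DNA (5.2 × 10^-5 M P) with drug at 5.2 × 10^-6 M. Buffer was 0.01 M phosphate pH 7 with 10^-5 M EDTA and 5% Me2SO. ΔTm = Tm of the DNA-drug complex minus Tm of DNA alone. Values ≤1 are taken as insignificant binding.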

[6] = test system: Mus musculus; assay: Compound was evaluated for antitumor efficacy at optimum dose in mice aagainst B16 melanoma cells at 0.0625 mg/Kg day 1 (intraperitoneal); format: functional; settings: in the assay text read “0.625 mg/Kg” for “0.0625 mg/Kg”
Summary of the method: (§2)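 Mouse survival screens were run by NCI protocols, with intraperitoneal dosing on the schedule given. Efficacy is % T/C, the average survival time of treated mice divided by that of control mice, at the optimal dose.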

[7] = test system: L1210; assay: Compound was evaluated for drug concentration for 50% inhibition of actively growing L1210 cells in culture for the inhibition of incorporation of [3H]thymidine in the DNA(isomeric ratio A/B/C = 2:91:7); format: functional; settings: Mus musculus, read-out: ED50 (the source's name)
Summary of the method: (§3)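 Actively growing L1210 cells in culture. Drug was dissolved in Me2SO and diluted to 1% Me2SO final. The read-out is [3H]thymidine incorporation into DNA or [3H]uridine incorporation into RNA. ED50 is the drug concentration giving 50% inhibition of incorporation.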

[8] = test system: L1210; assay: Compound was evaluated for drug concentration for 50% inhibition of actively growing L1210 cells in culture for the inhibition of incorporation of [3H]thymidine in the DNA(isomeric ratio A/B/C = 28:69:0); format: functional; settings: Mus musculus, read-out: ED50 (the source's name); summary of the method: as §3
[9] = Stabilization of helical DNA toward thermal denaturation (delta Tm) was determined (isomeric ratio A/B/C = 7:0:92); format: ADME
[10] = test system: Mus musculus; assay: Compound was evaluated for antitumor efficacy at optimum dose in mice against P388 leukemic cells at 1.25 mg/Kg day 1 (intraperitoneal); format: functional; summary of the method: as §2
[11] = test system: Mus musculus; assay: Compound was evaluated for antitumor efficacy at optimum dose in mice against B16 melanoma cells at 2.5 mg/kg on q4d 1,5,9 days (intravenous)
[12] = test system: L1210; assay: Compound was evaluated for drug concentration for 50% inhibition of actively growing L1210 cells in culture for the inhibition of incorporation of [3H]uridine in the RNA(isomeric ratio A/B/C = 28:69:0); format: functional; settings: Mus musculus, read-out: ED50 (the source's name); summary of the method: as §3
[13] = test system: Mus musculus; assay: Compound was evaluated for antitumor efficacy at optimum dose in mice against P388 leukemic cells at 2 mg/kg q4d 5,9,13 days (intraperitoneal); format: functional; summary of the method: as §2
[14] = Stabilization of helical DNA toward thermal denaturation (delta Tm) was determined (isomeric ratio A/B/C = 28:69:0); format: ADME
[15] = test system: L1210; assay: Compound was evaluated for drug concentration for 50% inhibition of actively growing L1210 cells in culture for the inhibition of incorporation of [3H]uridine in the RNA(isomeric ratio A/B/C = 7:0:92); format: functional; settings: Mus musculus, read-out: ED50 (the source's name); summary of the method: as §3
[16] = test system: L1210; assay: Compound was evaluated for drug concentration for 50% inhibition of actively growing L1210 cells in culture for the inhibition of incorporation of [3H]thymidine in the DNA(isomeric ratio A/B/C = 7:0:92); format: functional; settings: Mus musculus, read-out: ED50 (the source's name); summary of the method: as §3
[17] = test system: L1210; assay: Compound was evaluated for drug concentration for 50% inhibition of actively growing L1210 cells in culture for the inhibition of incorporation of [3H]uridine in the RNA(isomeric ratio A/B/C = 2:91:7); format: functional; settings: Mus musculus, read-out: ED50 (the source's name); summary of the method: as §3
[18] = test system: L1210; assay: Compound was evaluated for drug concentration for 50% inhibition of actively growing L1210 cells in culture for the inhibition of incorporation of [3H]thymidine in the DNA(isomeric ratio A/B = 76:12); format: functional; settings: Mus musculus, read-out: ED50 (the source's name); summary of the method: as §3
[19] = Stabilization of helical DNA toward thermal denaturation (delta Tm) was determined (isomeric ratio A/B = 76:12); format: ADME
[20] = test system: L1210; assay: Compound was evaluated for drug concentration for 50% inhibition of actively growing L1210 cells in culture for the inhibition of incorporation of [3H]uridine in the RNAisomeric ratio A/B = 4:91); format: functional; settings: Mus musculus, read-out: ED50 (the source's name); summary of the method: as §3
[21] = Stabilization of helical DNA toward thermal denaturation (delta Tm) was determined (isomeric ratio A/B = 4:91); format: ADME
[22] = test system: L1210; assay: Compound was evaluated for drug concentration for 50% inhibition of actively growing L1210 cells in culture for the inhibition of incorporation of [3H]uridine in the RNA(isomeric ratio A/B = 76:12); format: functional; settings: Mus musculus, read-out: ED50 (the source's name); summary of the method: as §3
[23] = test system: L1210; assay: Compound was evaluated for drug concentration for 50% inhibition of actively growing L1210 cells in culture for the inhibition of incorporation of [3H]thymidine in the DNA(isomeric ratio A/B = 4:91); format: functional; settings: Mus musculus, read-out: ED50 (the source's name); summary of the method: as §3
[24] = test system: L1210; assay: Compound was evaluated for drug concentration for 50% inhibition of actively growing L1210 cells in culture for the inhibition of incorporation of [3H]thymidine in the DNA; format: functional; settings: Mus musculus, read-out: ED50 (the source's name)
Summary of the method: (§4)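 Actively growing L1210 leukemia cells in culture; incorporation of [3H]thymidine into DNA or [3H]uridine into RNA measured. ED50 is the drug concentration giving 50% inhibition of incorporation. Drugs dissolved in Me2SO first, then diluted to 1% Me2SO final.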

[25] = test system: Mus musculus; assay: Compound was evaluated for antitumor efficacy at optimum dose in mice against P388 leukemic cells at 8 mg/Kg on q4d 5,9,13 days (intraperitoneal); format: functional; summary of the method: as §2
[26] = test system: Mus musculus; assay: Compound was evaluated for antitumor efficacy at optimum dose in mice against B16 melanoma cells at 10 mg/Kg on q4d 1,5,9 days (intravenous)
[27] = test system: Mus musculus; assay: Compound was evaluated for antitumor efficacy at optimum dose in mice against P388 leukemic cells at 7.5 mg/Kg day 1 (intraperitoneal); format: functional; summary of the method: as §2
[28] = Stabilization of helical DNA toward thermal denaturation (delta Tm) was determined; format: ADME
Summary of the method: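 Calf thymus DNA thermal denaturation. Drug at 5.2 × 10^-6 M and DNA (P) at 5.2 × 10^-5 M in 0.01 M phosphate buffer, pH 7, with 10^-5 M EDTA and 5% Me2SO. ΔTm = Tm of DNA-drug complex minus Tm of DNA alone. Values ≤1 are taken as insignificant binding.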

[29] = test system: L1210; assay: Compound was evaluated for drug concentration for 50% inhibition of actively growing L1210 cells in culture for the inhibition of incorporation of [3H]uridine in the RNA; format: functional; settings: Mus musculus, read-out: ED50 (the source's name); summary of the method: as §4
[30] = test system: Mus musculus; assay: Compound was evaluated for antitumor efficacy at optimum dose in mice aagainst B16 melanoma cells at 7.5 mg/Kgon day 1 (intraperitoneal); format: functional; summary of the method: as §2
[31] = test system: Mus musculus; assay: Compound was evaluated for antitumor efficacy at optimum dose in mice against B16 melanoma cells at 0.0063 mg/Kg dose on day 1 (intraperitoneal); format: functional
[32] = test system: Mus musculus; assay: Compound was evaluated for antitumor efficacy at optimum dose in mice against B16 melanoma cells at q4d 5,9,13 days (intraperitoneal); Inactive; format: functional, organism-based

Structure (SMILES): COc1cccc2c1C(=O)c1c(O)c3c(c(O)c1C2=O)C[C@@](O)(C(=O)CO)C[C@@H]3OC1CC(N2CCOCC2)C(O)C(C)O1 (some centres undefined)
- logD [1]: 1.73
- logD [2]: 0.96
- logD [3]: -1.1
- logD [4]: 1.42

Structure (SMILES): COc1cccc2c1C(=O)c1c(O)c3c(c(O)c1C2=O)C[C@@](O)(C(=O)CO)C[C@@H]3OC1CC2C(OC3COCC(C#N)N32)C(C)O1 (some centres undefined)
- ΔTm [5]: 12.2
- T/C [6]: >=153%
- pEC50 [7]: 5.85
- logD [1]: 2.41
- pEC50 [8]: 6.26
- Delta Tm [9]: 2.6
- T/C [10]: 150%
- logD [2]: 2.4
- T/C [11]: 141%
- logD [3]: 2.24
- pEC50 [12]: 6.66
- logD [4]: 2.29
- T/C [13]: 135%
- Delta Tm [14]: 12.8
- pEC50 [15]: 5.70
- pEC50 [16]: 4.60
- pEC50 [17]: 6.10

Structure (SMILES): COc1cccc2c1C(=O)c1c(O)c3c(c(O)c1C2=O)C[C@@](O)(C(C)=O)C[C@@H]3OC1CC2C(OC3COCC(C#N)N32)C(C)O1 (some centres undefined)
- pEC50 [18]: 6.38
- Delta Tm [19]: 5
- pEC50 [20]: 6.08
- Delta Tm [21]: 8.3
- pEC50 [22]: 6.66
- pEC50 [23]: 5.71

- pEC50 [24]: 5.80
- Delta Tm [28]: 12.8
- pEC50 [29]: 6.24
Structure (SMILES): COc1cccc2c1C(=O)c1c(O)c3c(c(O)c1C2=O)C[C@@](O)(C(=O)CO)C[C@@H]3O[C@H]1C[C@H](N)[C@H](O)[C@H](C)O1 [DOXORUBICIN]
- T/C [25]: 160%
- T/C [26]: 206%
- T/C [27]: 252%
- T/C [30]: 192%

Structure (SMILES): COc1cccc2c1C(=O)c1c(O)c3c(c(O)c1C2=O)C[C@@](O)(C(=O)CO)C[C@@H]3OC1CC(N2CCOCC2C#N)C(O)C(C)O1 (some centres undefined)
- T/C [31]: >=138%
- pEC50 [24]: 8.52
- T/C [32]: inactive
- Delta Tm [28]: 8.7
- pEC50 [29]: 9.28
